# Laboratory results from ChEMBL document CHEMBL1275408, “A chemical genomic screen in Saccharomyces cerevisiae reveals a role for diphthamidation of translation elongation factor 2 in inhibition of protein synthesis by sordarin” (2008).
# Activity calls are given as the source filed them. The calls are words filed in the database; no cut-off is given here.
# Experiments:
# [1] = test system: Saccharomyces cerevisiae; assay: Antifungal activity against Saccharomyces cerevisiae BY4741 harboring TOK1 YJL093C mutant gene by spectrophotometry; type: functional
# Procedure, shortened: (§1)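 Haploid MATa BY4741 KanMX4 deletion strains pinned from frozen stocks into YPD + G418 (150 mg/liter), grown 3 days at 28°C to confluence, then pin-replicated into SC liquid with no drug or sordarin derivative GM193663 (2 ng/ml sensitivity; 62.5 ng/ml resistance). 28°C, OD595 read every 24 h for 5 days; growth scored relative to wild type on same plate and to untreated mutant.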
# [2] = test system: Saccharomyces cerevisiae; assay: Antifungal activity against Saccharomyces cerevisiae BY4741 harboring AMS1 YGL156W mutant gene by spectrophotometry; type: functional
# Procedure, shortened: (§2)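 Screen of BY4741 KanMX4 deletion strains pre-grown 3 days at 28°C in YPD with G418 (150 mg/liter), then pinned into liquid SC containing GM193663. The sensitivity screen used 2 ng/ml; the resistance screen used 62.5 ng/ml, with validation at 62.5, 125 and 500 ng/ml. OD595 was read every 24 h over 5 days at 28°C. Growth was scored relative to wild type and to drug-free controls. Retests were at least in duplicate.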
# [3] = test system: Saccharomyces cerevisiae; assay: Antifungal activity against Saccharomyces cerevisiae BY4741 harboring CTF3 YLR381W mutant gene by spectrophotometry; type: functional; procedure, shortened: as §2
# [4] = test system: Saccharomyces cerevisiae; assay: Antifungal activity against Saccharomyces cerevisiae BY4741 harboring CPR6 YLR216C mutant gene by spectrophotometry; type: functional; procedure, shortened: as §2
# [5] = test system: Saccharomyces cerevisiae; assay: Antifungal activity against Saccharomyces cerevisiae BY4741 harboring PRR2 YDL214C mutant gene by spectrophotometry; type: functional; procedure, shortened: as §1
# [6] = test system: Saccharomyces cerevisiae; assay: Antifungal activity against Saccharomyces cerevisiae BY4741 harboring RBS1 YDL189W mutant gene by spectrophotometry; type: functional; procedure, shortened: as §1
# [7] = test system: Saccharomyces cerevisiae; assay: Antifungal activity against Saccharomyces cerevisiae BY4741 harboring SHU2 YDR078C mutant gene by spectrophotometry; type: functional; procedure, shortened: as §1
# [8] = test system: Saccharomyces cerevisiae; assay: Antifungal activity against Saccharomyces cerevisiae BY4741 harboring DJP1 YIR004W mutant gene by spectrophotometry; type: functional; procedure, shortened: as §2
# [9] = test system: Saccharomyces cerevisiae; assay: Antifungal activity against Saccharomyces cerevisiae BY4741 harboring ARN1 YHL040C mutant gene by spectrophotometry; type: functional; procedure, shortened: as §2
# [10] = test system: Saccharomyces cerevisiae; assay: Antifungal activity against Saccharomyces cerevisiae BY4741 harboring ADE4 YMR300C mutant gene by spectrophotometry; type: functional; procedure, shortened: as §2
# [11] = test system: Saccharomyces cerevisiae; assay: Antifungal activity against Saccharomyces cerevisiae BY4741 harboring ARO3 YDR035W mutant gene by spectrophotometry; type: functional; procedure, shortened: as §2
# [12] = test system: Saccharomyces cerevisiae; assay: Antifungal activity against Saccharomyces cerevisiae BY4741 harboring SER1 YOR184W mutant gene by spectrophotometry; type: functional; procedure, shortened: as §1
# [13] = test system: Saccharomyces cerevisiae; assay: Antifungal activity against Saccharomyces cerevisiae BY4741 harboring DOC1 YGL240W mutant gene by spectrophotometry; type: functional; procedure, shortened: as §2
# [14] = test system: Saccharomyces cerevisiae; assay: Antifungal activity against Saccharomyces cerevisiae BY4741 harboring NAT3 YPR131C mutant gene by spectrophotometry; type: functional; procedure, shortened: as §1
# [15] = test system: Saccharomyces cerevisiae; assay: Antifungal activity against Saccharomyces cerevisiae BY4741 harboring MRPL3 YMR024W mutant gene by spectrophotometry; type: functional; procedure, shortened: as §1
# [16] = test system: Saccharomyces cerevisiae; assay: Antifungal activity against Saccharomyces cerevisiae BY4741 harboring RPS18A YDR450W mutant gene by spectrophotometry; type: functional; procedure, shortened: as §1
# [17] = test system: Saccharomyces cerevisiae; assay: Antifungal activity against Saccharomyces cerevisiae BY4741 harboring RPL21A YBR191W mutant gene by spectrophotometry; type: functional; procedure, shortened: as §1
# [18] = test system: Saccharomyces cerevisiae; assay: Antifungal activity against Saccharomyces cerevisiae BY4741 harboring RPL12B YDR418W mutant gene by spectrophotometry; type: functional; procedure, shortened: as §1
# [19] = test system: Saccharomyces cerevisiae; assay: Antifungal activity against Saccharomyces cerevisiae BY4741 harboring JJJ3/DPH4 YJR097W mutant gene by spectrophotometry; type: functional; procedure, shortened: as §2
# [20] = test system: Saccharomyces cerevisiae; assay: Antifungal activity against Saccharomyces cerevisiae BY4741 harboring DPH1 YIL103W mutant gene by spectrophotometry; type: functional; procedure, shortened: as §2
# [21] = test system: Saccharomyces cerevisiae; assay: Antifungal activity against Saccharomyces cerevisiae BY4741 harboring SPS1 YDR523C mutant gene assessed as reduction in fungal growth at 2 ng/ml by spectrophotometry; type: functional, organism-based
# Procedure, shortened: (§3)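 Deletion strains (BY4741 background) pre-grown 3 days at 28°C in YPD + G418 (150 mg/liter), then pin-replicated into SC liquid containing 2 ng/ml GM193663 or no drug. 28°C, OD595 every 24 h over 5 days; growth scored against wild type on same plate and against drug-free mutant control; hits retested at least in duplicate at 2 ng/ml.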
# [22] = test system: Saccharomyces cerevisiae; assay: Antifungal activity against Saccharomyces cerevisiae BY4741 harboring SSQ1 YLR369W mutant gene assessed as reduction in fungal growth at 2 ng/ml by spectrophotometry; type: functional, organism-based; procedure, shortened: as §3
# [23] = test system: Saccharomyces cerevisiae; assay: Antifungal activity against Saccharomyces cerevisiae BY4741 harboring HEM14 YER014W mutant gene assessed as reduction in fungal growth at 2 ng/ml by spectrophotometry; type: functional, organism-based
# Procedure, shortened: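 Haploid BY4741 KanMX4 deletion strains pre-grown in YPD with G418 (150 mg/liter) for 3 days at 28°C. They were then pin-replicated into liquid SC with sordarin derivative GM193663 at 2 ng/ml, or without drug. Plates were incubated at 28°C and OD595 read every 24 h for 5 days. Growth was scored against wild type on the same plate and against the drug-free mutant. Hits were retested at least in duplicate.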
# [24] = test system: Saccharomyces cerevisiae; assay: Antifungal activity against Saccharomyces cerevisiae BY4741 harboring deletion mutation in dph5 gene at 300 to 500 ng/ml after 24 hrs by liquid growth assay; type: functional
# [25] = test system: Saccharomyces cerevisiae; assay: Antifungal activity against Saccharomyces cerevisiae BY4741 harboring deletion mutation in dph2 gene at 300 to 500 ng/ml after 24 hrs by liquid growth assay; type: functional
# [26] = test system: Saccharomyces cerevisiae; assay: Antifungal activity against Saccharomyces cerevisiae BY4741 harboring deletion mutation in dph4 gene at 100 ng/ml by plate assay; type: functional, organism-based
# Procedure, shortened: (§4)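 Spot test on solid SC glucose plates with or without 100 ng/ml sordarin. Drops of 10^5 cells plus 10-fold serial dilutions of each dph deletion strain were spotted alongside the parental strain. Plates were incubated at 28°C for 6 days and imaged every 24 h.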
# [27] = test system: Saccharomyces cerevisiae; assay: Antifungal activity against Saccharomyces cerevisiae BY4741 harboring deletion mutation in dph3 gene at 100 ng/ml by plate assay; type: functional, organism-based; procedure, shortened: as §4
# [28] = test system: Saccharomyces cerevisiae; assay: Antifungal activity against Saccharomyces cerevisiae BY4741 harboring deletion mutation in dph2 gene at 100 ng/ml by plate assay; type: functional, organism-based; procedure, shortened: as §4
# [29] = test system: Saccharomyces cerevisiae; assay: Antifungal activity against Saccharomyces cerevisiae BY4741 harboring MRH1 YDR033W mutant gene by spectrophotometry; type: functional; procedure, shortened: as §2
# [30] = test system: Saccharomyces cerevisiae; assay: Antifungal activity against Saccharomyces cerevisiae BY4741 harboring YLR143W mutation in unknown gene by spectrophotometry; type: functional
# Procedure, shortened: (§5)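 Deletion strains from the nonessential haploid MATa BY4741 collection (KanMX4 replacement) were grown in YPD with G418 at 28°C for 3 days, then pinned into liquid SC with or without sordarin derivative GM193663 (2 ng/ml for sensitivity, 62.5 ng/ml for resistance). Cultures were kept at 28°C and read at OD595 every 24 h for 5 days. Growth was scored against wild type on the same plate and against the drug-free control. Hits were retested at least in duplicate.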
# [31] = test system: Saccharomyces cerevisiae; assay: Antifungal activity against Saccharomyces cerevisiae BY4741 harboring YSC83 YHR017W mutant gene by spectrophotometry; type: functional; procedure, shortened: as §5
# [32] = test system: Saccharomyces cerevisiae; assay: Antifungal activity against Saccharomyces cerevisiae BY4741 harboring YBR255W mutation in unknown gene by spectrophotometry; type: functional; procedure, shortened: as §1
# [33] = test system: Saccharomyces cerevisiae; assay: Antifungal activity against Saccharomyces cerevisiae BY4741 harboring YBR141C mutation in unknown gene by spectrophotometry; type: functional; procedure, shortened: as §1
smiles,measurement,setting,value
CO[C@H]1[C@@H](O)[C@H](O)[C@H](OC[C@@]23C[C@@H]4[C@H](C)CC[C@H]4[C@@]4(C=O)CC2C=C(C(C)C)[C@@]34C(=O)O)O[C@@H]1C [SORDARIN],MIC,[1],> 0.125 µg/mL
same,MIC,[2],> 0.125 µg/mL
same,MIC,[3],> 0.125 µg/mL
same,MIC,[4],> 0.125 µg/mL
same,MIC,[5],> 0.5 µg/mL
same,MIC,[6],> 0.5 µg/mL
same,MIC,[7],> 0.5 µg/mL
same,MIC,[8],> 0.5 µg/mL
same,MIC,[9],> 0.5 µg/mL
same,MIC,[10],> 0.5 µg/mL
same,MIC,[11],> 0.5 µg/mL
same,MIC,[12],> 0.5 µg/mL
same,MIC,[13],> 0.5 µg/mL
same,MIC,[14],> 0.0625 µg/mL
same,MIC,[15],> 0.125 µg/mL
same,MIC,[16],> 0.0625 µg/mL
same,MIC,[17],> 0.125 µg/mL
same,MIC,[18],> 0.5 µg/mL
same,MIC,[19],> 0.125 µg/mL
same,MIC,[20],> 0.5 µg/mL
same,Activity,[21],Active
same,Activity,[22],Active
same,Activity,[23],Active
same,Activity,[24],50%
same,Activity,[25],50%
same,MIC,[26],inactive
same,MIC,[27],inactive
same,MIC,[28],inactive
same,MIC,[29],> 0.125 µg/mL
same,MIC,[30],> 0.5 µg/mL
same,MIC,[31],> 0.5 µg/mL
same,MIC,[32],> 0.5 µg/mL
same,MIC,[33],> 0.5 µg/mL
